Laboratory results from ChEMBL document CHEMBL4689842, “EUbOPEN Chemogenomics Library wave 1” (2021).
Several values for one entry are separate records, joined by “and”; a condition that tells them apart may be missing. Equal entries are not always repeated.

Tested on: HEK-293T
Test: Multiplex assay against HEK293T;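 for Population Tubulin-Different-Phenotype (%): share of the cells with healthy nuclei that show this phenotype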
Format: toxicity, cell-based
Conditions: human
In short: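 Tubulin, mitochondrial-mass and membrane-permeability phenotypes are per cents of healthy-nucleus cells. Cells were gated by CellPathfinder machine learning into Hoechst high-intensity objects or normal cells, normal cells into healthy, pyknosed or fragmented nuclei, and pyknosed cells into mitotic or apoptotic. Before that, live cells stained at seeding with Hoechst33342, BioTracker Green Microtubule Cytoskeleton Dye, MitoTracker Red and Annexin V Alexa Fluor 680 were imaged on a CQ1 microscope at 37°C and 5% CO2 after compound addition.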

[1] = 12 h, 1 µM, compound concentration 1 uM, replicate 1
[2] = 12 h, 1 µM, compound concentration 1 uM, replicate 2
[3] = 12 h, 10 µM, compound concentration 10 uM, replicate 1
[4] = 12 h, 10 µM, compound concentration 10 uM, replicate 2
[5] = 24 h, 1 µM, compound concentration 1 uM, replicate 1
[6] = 24 h, 1 µM, compound concentration 1 uM, replicate 2
[7] = 24 h, 10 µM, compound concentration 10 uM, replicate 1
[8] = 24 h, 10 µM, compound concentration 10 uM, replicate 2
[9] = 48 h, 1 µM, compound concentration 1 uM, replicate 1
[10] = 48 h, 1 µM, compound concentration 1 uM, replicate 2
[11] = 48 h, 10 µM, compound concentration 10 uM, replicate 1
[12] = 48 h, 10 µM, compound concentration 10 uM, replicate 2

SMILES: Cc1ccc(S(=O)(=O)NC2c3ccccc3Oc3ccccc32)cc1
- Population Apoptotic (%) [1]: 46%
- Population Fragmented Nuclei (%) [1]: 11%
- Population Healthy Nuclei (%) [1]: 44%
- Population Hoechst High Intensity Objects (%) [1]: 11%
- Population Membrane Permeable-Phenotype (%) [1]: 2%
- Population Mitochondria Different-Phenotype (%) [1]: 64%
- Population Mitotic Cells (%) [1]: 53%
- Population Normal (%) [1]: 88%
- Population Pyknosed Nuclei (%) [1]: 44%
- Population Tubulin-Different-Phenotype (%) [1]: 27%
- Total Cell Count [1]: 362
- Population Apoptotic (%) [2]: 21%
- Population Fragmented Nuclei (%) [2]: 5%
- Population Healthy Nuclei (%) [2]: 49%
- Population Hoechst High Intensity Objects (%) [2]: 2%
- Population Membrane Permeable-Phenotype (%) [2]: 17%
- Population Mitochondria Different-Phenotype (%) [2]: 9%
- Population Mitotic Cells (%) [2]: 78%
- Population Normal (%) [2]: 97%
- Population Pyknosed Nuclei (%) [2]: 45%
- Population Tubulin-Different-Phenotype (%) [2]: 22%
- Total Cell Count [2]: 179
- Population Apoptotic (%) [3]: 59%
- Population Fragmented Nuclei (%) [3]: 32%
- Population Healthy Nuclei (%) [3]: 37%
- Population Hoechst High Intensity Objects (%) [3]: 11%
- Population Membrane Permeable-Phenotype (%) [3]: 3%
- Population Mitochondria Different-Phenotype (%) [3]: 86%
- Population Mitotic Cells (%) [3]: 40%
- Population Normal (%) [3]: 88%
- Population Pyknosed Nuclei (%) [3]: 30%
- Population Tubulin-Different-Phenotype (%) [3]: 74%
- Total Cell Count [3]: 398
- Population Apoptotic (%) [4]: 16%
- Population Fragmented Nuclei (%) [4]: 33%
- Population Healthy Nuclei (%) [4]: 34%
- Population Hoechst High Intensity Objects (%) [4]: 5%
- Population Membrane Permeable-Phenotype (%) [4]: 12%
- Population Mitochondria Different-Phenotype (%) [4]: 33%
- Population Mitotic Cells (%) [4]: 83%
- Population Normal (%) [4]: 94%
- Population Pyknosed Nuclei (%) [4]: 31%
- Population Tubulin-Different-Phenotype (%) [4]: 49%
- Total Cell Count [4]: 307
- Population Apoptotic (%) [5]: 41%
- Population Fragmented Nuclei (%) [5]: 10%
- Population Healthy Nuclei (%) [5]: 47%
- Population Hoechst High Intensity Objects (%) [5]: 13%
- Population Membrane Permeable-Phenotype (%) [5]: 4%
- Population Mitochondria Different-Phenotype (%) [5]: 55%
- Population Mitotic Cells (%) [5]: 58%
- Population Normal (%) [5]: 86%
- Population Pyknosed Nuclei (%) [5]: 41%
- Population Tubulin-Different-Phenotype (%) [5]: 41%
- Total Cell Count [5]: 392
- Population Apoptotic (%) [6]: 22%
- Population Fragmented Nuclei (%) [6]: 8%
- Population Healthy Nuclei (%) [6]: 55%
- Population Hoechst High Intensity Objects (%) [6]: 1%
- Population Membrane Permeable-Phenotype (%) [6]: 23%
- Population Mitochondria Different-Phenotype (%) [6]: 12%
- Population Mitotic Cells (%) [6]: 77%
- Population Normal (%) [6]: 98%
- Population Pyknosed Nuclei (%) [6]: 36%
- Population Tubulin-Different-Phenotype (%) [6]: 29%
- Total Cell Count [6]: 239
- Population Apoptotic (%) [7]: 55%
- Population Fragmented Nuclei (%) [7]: 13%
- Population Healthy Nuclei (%) [7]: 55%
- Population Hoechst High Intensity Objects (%) [7]: 10%
- Population Membrane Permeable-Phenotype (%) [7]: 7%
- Population Mitochondria Different-Phenotype (%) [7]: 68%
- Population Mitotic Cells (%) [7]: 45%
- Population Normal (%) [7]: 89%
- Population Pyknosed Nuclei (%) [7]: 30%
- Population Tubulin-Different-Phenotype (%) [7]: 55%
- Total Cell Count [7]: 362
- Population Apoptotic (%) [8]: 17%
- Population Fragmented Nuclei (%) [8]: 11%
- Population Healthy Nuclei (%) [8]: 52%
- Population Hoechst High Intensity Objects (%) [8]: 3%
- Population Membrane Permeable-Phenotype (%) [8]: 9%
- Population Mitochondria Different-Phenotype (%) [8]: 31%
- Population Mitotic Cells (%) [8]: 82%
- Population Normal (%) [8]: 96%
- Population Pyknosed Nuclei (%) [8]: 36%
- Population Tubulin-Different-Phenotype (%) [8]: 47%
- Total Cell Count [8]: 283
- Population Apoptotic (%) [9]: 34%
- Population Fragmented Nuclei (%) [9]: 18%
- Population Healthy Nuclei (%) [9]: 46%
- Population Hoechst High Intensity Objects (%) [9]: 12%
- Population Membrane Permeable-Phenotype (%) [9]: 2%
- Population Mitochondria Different-Phenotype (%) [9]: 26%
- Population Mitotic Cells (%) [9]: 65%
- Population Normal (%) [9]: 87%
- Population Pyknosed Nuclei (%) [9]: 35%
- Population Tubulin-Different-Phenotype (%) [9]: 28%
- Total Cell Count [9]: 465
- Population Apoptotic (%) [10]: 13%
- Population Fragmented Nuclei (%) [10]: 8%
- Population Healthy Nuclei (%) [10]: 78%
- Population Hoechst High Intensity Objects (%) [10]: 3%
- Population Membrane Permeable-Phenotype (%) [10]: 11%
- Population Mitochondria Different-Phenotype (%) [10]: 3%
- Population Mitotic Cells (%) [10]: 86%
- Population Normal (%) [10]: 96%
- Population Pyknosed Nuclei (%) [10]: 12%
- Total Cell Count [10]: 466
- Population Apoptotic (%) [11]: 36%
- Population Fragmented Nuclei (%) [11]: 13%
- Population Healthy Nuclei (%) [11]: 66%
- Population Hoechst High Intensity Objects (%) [11]: 8%
- Population Membrane Permeable-Phenotype (%) [11]: 2%
- Population Mitochondria Different-Phenotype (%) [11]: 27%
- Population Mitotic Cells (%) [11]: 63%
- Population Normal (%) [11]: 91%
- Population Pyknosed Nuclei (%) [11]: 20%
- Population Tubulin-Different-Phenotype (%) [11]: 38%
- Total Cell Count [11]: 453
- Population Apoptotic (%) [12]: 12%
- Population Fragmented Nuclei (%) [12]: 4%
- Population Healthy Nuclei (%) [12]: 73%
- Population Hoechst High Intensity Objects (%) [12]: 2%
- Population Membrane Permeable-Phenotype (%) [12]: 6%
- Population Mitochondria Different-Phenotype (%) [12]: 20%
- Population Mitotic Cells (%) [12]: 87%
- Population Normal (%) [12]: 97%
- Population Pyknosed Nuclei (%) [12]: 22%
- Population Tubulin-Different-Phenotype (%) [12]: 45%
- Total Cell Count [12]: 374

SMILES: CC[C@@]1(O)C(=O)OCc2c1cc1n(c2=O)Cc2cc3ccccc3nc2-1 [CAMPTOTHECIN]
- Population Apoptotic (%) [1]: 13% and 29% and 33%
- Population Healthy Nuclei (%) [1]: 67% and 60% and 69%
- Population Membrane Permeable-Phenotype (%) [1]: 5% and 3%
- Population Mitochondria Different-Phenotype (%) [1]: 5% and 3%
- Population Mitotic Cells (%) [1]: 86% and 70% and 66%
- Population Normal (%) [1]: 94% and 66% and 79%
- Population Tubulin-Different-Phenotype (%) [1]: 5% and 0% and 2%
- Total Cell Count [1]: 915 and 710 and 886
- Population Healthy Nuclei (%) [2]: 94% and 77% and 79%
- Population Membrane Permeable-Phenotype (%) [2]: 2% and 1%
- Population Mitochondria Different-Phenotype (%) [2]: 19% and 9%
- Population Mitotic Cells (%) [2]: 87% and 81% and 50%
- Population Normal (%) [2]: 98% and 95% and 96%
- Population Pyknosed Nuclei (%) [2]: 2% and 1% and 0%
- Total Cell Count [2]: 1821 and 1627 and 1427
- Population Apoptotic (%) [3]: 16%
- Population Fragmented Nuclei (%) [3]: 15%
- Population Healthy Nuclei (%) [3]: 57%
- Population Hoechst High Intensity Objects (%) [3]: 13%
- Population Membrane Permeable-Phenotype (%) [3]: 3%
- Population Mitochondria Different-Phenotype (%) [3]: 2%
- Population Mitotic Cells (%) [3]: 83%
- Population Normal (%) [3]: 86%
- Population Pyknosed Nuclei (%) [3]: 26%
- Population Tubulin-Different-Phenotype (%) [3]: 2%
- Total Cell Count [3]: 665
- Population Apoptotic (%) [4]: 20%
- Population Fragmented Nuclei (%) [4]: 3%
- Population Healthy Nuclei (%) [4]: 93%
- Population Hoechst High Intensity Objects (%) [4]: 2%
- Population Membrane Permeable-Phenotype (%) [4]: 2%
- Population Mitochondria Different-Phenotype (%) [4]: 14%
- Population Mitotic Cells (%) [4]: 80%
- Population Normal (%) [4]: 97%
- Population Pyknosed Nuclei (%) [4]: 3%
- Population Tubulin-Different-Phenotype (%) [4]: 9%
- Total Cell Count [4]: 1781
- Population Apoptotic (%) [5]: 26% and 33% and 22%
- Population Healthy Nuclei (%) [5]: 68% and 76% and 85%
- Population Membrane Permeable-Phenotype (%) [5]: 7% and 5% and 4%
- Population Mitochondria Different-Phenotype (%) [5]: 3% and 4% and 5%
- Population Mitotic Cells (%) [5]: 73% and 66% and 77%
- Population Normal (%) [5]: 69% and 81% and 96%
- Population Pyknosed Nuclei (%) [5]: 5% and 2% and 10%
- Population Tubulin-Different-Phenotype (%) [5]: 5% and 6%
- Total Cell Count [5]: 653 and 837 and 854
- Population Fragmented Nuclei (%) [6]: 18% and 8%
- Population Healthy Nuclei (%) [6]: 81% and 78% and 90%
- Population Hoechst High Intensity Objects (%) [6]: 5%
- Population Membrane Permeable-Phenotype (%) [6]: 2% and 1%
- Population Mitochondria Different-Phenotype (%) [6]: 6% and 8% and 7%
- Population Mitotic Cells (%) [6]: 100% and 62%
- Population Normal (%) [6]: 94%
- Population Pyknosed Nuclei (%) [6]: 0%
- Population Tubulin-Different-Phenotype (%) [6]: 8% and 13%
- Total Cell Count [6]: 1448 and 1582 and 1694
- Population Apoptotic (%) [7]: 23%
- Population Fragmented Nuclei (%) [7]: 11%
- Population Healthy Nuclei (%) [7]: 73%
- Population Hoechst High Intensity Objects (%) [7]: 8%
- Population Membrane Permeable-Phenotype (%) [7]: 4%
- Population Mitochondria Different-Phenotype (%) [7]: 2%
- Population Mitotic Cells (%) [7]: 76%
- Population Normal (%) [7]: 92%
- Population Pyknosed Nuclei (%) [7]: 15%
- Population Tubulin-Different-Phenotype (%) [7]: 3%
- Total Cell Count [7]: 575
- Population Apoptotic (%) [8]: 44%
- Population Fragmented Nuclei (%) [8]: 8%
- Population Healthy Nuclei (%) [8]: 90%
- Population Hoechst High Intensity Objects (%) [8]: 4%
- Population Membrane Permeable-Phenotype (%) [8]: 0%
- Population Mitochondria Different-Phenotype (%) [8]: 4%
- Population Mitotic Cells (%) [8]: 55%
- Population Normal (%) [8]: 95%
- Population Pyknosed Nuclei (%) [8]: 0%
- Population Tubulin-Different-Phenotype (%) [8]: 5%
- Total Cell Count [8]: 1706
